≈ marks a conversion by molar mass, not a printed value.
Assays:
[1] = tested on: Pseudomonas aeruginosa; assay: Antibacterial activity against Pseudomonas aeruginosa clinical isolate after 18 to 24 hrs; type: functional
[2] = biological target: T1, UDP-3-O-acyl-N-acetylglucosamine deacetylase (Pseudomonas aeruginosa (strain ATCC 15692 / PAO1 / 1C / PRS 101 / LMG12228), UniProt P47205); assay: Inhibition of Pseudomonas aeruginosa LpxC using UDP-3-O-(R-hydroxydecanoyl)-N-acetylglucosamine as substrate preincubated for 30 mins followed by substrate addition measured after 20 mins by LC-MS/MS analysis
T1 sequence (P47205 whole entry): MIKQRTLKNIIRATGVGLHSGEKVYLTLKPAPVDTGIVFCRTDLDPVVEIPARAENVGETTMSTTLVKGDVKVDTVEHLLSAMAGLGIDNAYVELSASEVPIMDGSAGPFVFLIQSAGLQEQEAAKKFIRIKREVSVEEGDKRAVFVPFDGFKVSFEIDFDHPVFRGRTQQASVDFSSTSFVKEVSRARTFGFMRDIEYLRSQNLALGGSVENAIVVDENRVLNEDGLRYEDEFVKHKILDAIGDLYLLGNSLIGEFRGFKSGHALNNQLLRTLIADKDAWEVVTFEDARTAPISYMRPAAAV

[3] = tested on: Pseudomonas aeruginosa; assay: Antibacterial activity against mexAB-oprM deficient Pseudomonas aeruginosa K1119 after 18 to 24 hrs; type: functional
Summary of the method: (§1)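 Broth MIC per CLSI guidelines in cation-adjusted Mueller Hinton broth. Compounds were dissolved and serially diluted in DMSO (carbapenems in water) before addition to plates. Incubation was at 37 °C for 18−24 h. MIC is the lowest concentration preventing visible growth. MIC50/MIC90 are the concentrations inhibiting 50% or 90% of isolates tested.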

[4] = tested on: Pseudomonas aeruginosa; assay: Antibacterial activity against Pseudomonas aeruginosa PAO1 K767 after 18 to 24 hrs; type: functional; summary of the method: as §1
[5] = tested on: Pseudomonas aeruginosa; assay: Antibacterial activity against hypersusceptible Pseudomonas aeruginosa Z61 after 18 to 24 hrs; type: functional; summary of the method: as §1
[6] = Cytotoxicity against human K562 cells assessed as reduction in cell viability after 72 hrs by WST1 assay; type: cell-based
Summary of the method: (§2)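 Cells were grown and assayed in medium with 10% heat-inactivated FBS and exposed to compound for 72 h. Metabolic activity was read as WST-1 cleavage to formazan at A450, with puromycin as positive control. CC50 (50% reduction in viability) was calculated from dose-response curves.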

[7] = Solubility of the compound at pH 6.8 by high throughput screening assay; type: physicochemical; settings: buffer
[8] = Protein binding in mouse plasma; type: ADME, cell-free; settings: read-out: PPB (converted)
[9] = Protein binding in human plasma; type: ADME, cell-free; settings: read-out: PPB (converted)
[10] = Protein binding in rat plasma; type: ADME, cell-free; settings: read-out: PPB (converted)
[11] = Cytotoxicity against human HepG2 cells assessed as reduction in cell viability after 72 hrs by WST1 assay; type: cell-based; summary of the method: as §2
[12] = tested on: Acinetobacter baumannii; assay: Antibacterial activity against Acinetobacter baumannii NB48015 after 18 to 24 hrs; type: functional; summary of the method: as §1
[13] = tested on: Stenotrophomonas maltophilia; assay: Antibacterial activity against Stenotrophomonas maltophilia NB55011 after 18 to 24 hrs; type: functional; summary of the method: as §1
[14] = tested on: Klebsiella oxytoca; assay: Antibacterial activity against Klebsiella oxytoca NB30007 after 18 to 24 hrs; type: functional; summary of the method: as §1
[15] = tested on: Alcaligenes; assay: Antibacterial activity against Alcaligenes xylosus NB56002 after 18 to 24 hrs; type: functional; summary of the method: as §1
[16] = tested on: Proteus mirabilis; assay: Antibacterial activity against Proteus mirabilis NB32022 after 18 to 24 hrs; type: functional; summary of the method: as §1
[17] = tested on: Klebsiella aerogenes; assay: Antibacterial activity against Enterobacter aerogenes NB24004 after 18 to 24 hrs; type: functional; summary of the method: as §1
[18] = tested on: Burkholderia cepacia; assay: Antibacterial activity against Burkholderia cepacia NB49016 after 18 to 24 hrs; type: functional; summary of the method: as §1

Compound | MIC50 [1] [µg/mL] | MIC90 [1] [µg/mL] | IC50 [2] [nM] | MIC [3] [µg/mL] | MIC [4] [µg/mL] | MIC [5] [µg/mL] | other results
COLISTIN | 0.5 | 2 |  |  |  |  | 
C[C@@H](N)[C@H](NC(=O)COc1ccc(N2CCCC2=O)cc1)C(=O)NO |  |  | 342 | > 128 | > 128 | > 128 | 
C[C@@H](NCC(=O)N1CCNC(=O)C1)[C@H](NC(=O)c1ccc(C#Cc2ccccc2)cc1)C(=O)NO |  |  | 4.19 | 0.5 (≈ 1.05 µM) | 32 (≈ 67 µM) | 4 (≈ 8.38 µM) | CC50 at 72 h [6]: > 100000 nM; solubility [7]: 0.392 µM
CC#CCOc1ccc(C(=O)N[C@H](C(=O)NO)[C@H](N)C(C)C)cc1 |  |  | 900 | 16 (≈ 48 µM) | > 128 | 32 (≈ 96 µM) | 
CC#CCOc1ccc(C(=O)NC(C(=O)NO)C(C)(C)N)cc1 (racemic) |  |  |  | 0.25 (≈ 0.783 µM) | 2 (≈ 6.26 µM) | 0.25 (≈ 0.783 µM) | 
C[C@@H](N)[C@H](NC(=O)[C@H]1CC[C@H](C(C)(C)C)CC1)C(=O)NO |  |  | 117 | 16 (≈ 53.4 µM) | 128 (≈ 428 µM) | 32 (≈ 107 µM) | 
C[C@@H](N)[C@H](NC(=O)c1ccc(C#Cc2ccccc2)cc1)C(=O)NO |  |  | 3.56 | 0.25 (≈ 0.741 µM) | 1 (≈ 2.96 µM) | 0.25 (≈ 0.741 µM) | fraction unbound [8]: 0.086; CC50 at 72 h [6]: 29500 nM; fraction unbound [9]: 0.081; fraction unbound [10]: 0.072
CCN1CCN(C(=O)N[C@@H](C(=O)N[C@@H]2C(=O)N3[C@@H]2SC(C)(C)[C@@H]3C(=O)O)c2ccccc2)C(=O)C1=O [PIPERACILLIN] | 32 (≈ 61.8 µM) | > 128 |  |  |  |  | 
CCCCc1ccc(C(=O)N[C@H](C(=O)NO)[C@@H](C)N)cc1 |  |  | 37.5 | 0.5 (≈ 1.7 µM) | 8 (≈ 27.3 µM) | 1 (≈ 3.41 µM) | CC50 at 72 h [6]: 42300 nM; solubility ([7]; read-out: solubility): > 293 µg/mL; CC50 at 72 h [11]: 125000 nM
CC(C)(O/N=C(\C(=O)N[C@@H]1C(=O)N2C(C(=O)[O-])=C(C[n+]3ccccc3)CS[C@H]12)c1csc(N)n1)C(=O)O [CEFTAZIDIME] | 4 (≈ 7.32 µM) | > 128 |  |  |  |  | 
C[C@@H](N)[C@H](NC(=O)c1ccc(OC(C)(C)C)cc1)C(=O)NO |  |  | 268 | 1 (≈ 3.23 µM) | 32 (≈ 103 µM) | 4 (≈ 12.9 µM) | 
C[C@@H](O)[C@H]1C(=O)N2C(C(=O)O)=C(S[C@@H]3CN[C@H](CNS(N)(=O)=O)C3)[C@H](C)[C@H]12 [DORIPENEM] | 1 (≈ 2.38 µM) | 32 (≈ 76.1 µM) |  |  |  |  | 
CC#CCOc1ccc(C(=O)N[C@H](C(=O)NO)[C@@H](C)N)cc1 |  |  | 19.7 | 0.25 (≈ 0.819 µM) | 2 (≈ 6.55 µM) | 0.5 (≈ 1.64 µM) | CC50 at 72 h [6]: > 419000 nM; solubility ([7]; read-out: solubility): 295 µg/mL; CC50 at 72 h [11]: > 419000 nM
C[C@@H](N)[C@H](NC(=O)c1ccc(N2CCOCC2)cc1)C(=O)NO |  |  | 1640 | 16 (≈ 49.6 µM) | > 128 | 32 (≈ 99.3 µM) | 
CC[C@H]1OC(=O)[C@H](C)[C@@H](O[C@H]2C[C@@](C)(OC)[C@@H](O)[C@H](C)O2)[C@H](C)[C@@H](O[C@@H]2O[C@H](C)C[C@H](N(C)C)[C@H]2O)[C@](C)(O)C[C@@H](C)CN(C)[C@H](C)[C@@H](O)[C@]1(C)O [AZITHROMYCIN] | 16 (≈ 21.4 µM) | > 128 |  |  |  |  | 
CC#CCOc1ccc(C(=O)N[C@H](C(=O)NO)[C@H](N)C2CC2)cc1 |  |  | 362 | 2 (≈ 6.04 µM) | 32 (≈ 96.6 µM) | 4 (≈ 12.1 µM) | 
NCC[C@H](O)C(=O)N[C@@H]1C[C@H](N)[C@@H](O[C@H]2O[C@H](CN)[C@@H](O)[C@H](O)[C@H]2O)[C@H](O)[C@H]1O[C@H]1O[C@H](CO)[C@@H](O)[C@H](N)[C@H]1O [AMIKACIN] | 16 (≈ 27.3 µM) | > 128 |  |  |  |  | 
CC#CCOc1ccc(C(=O)N[C@H](C(=O)NO)[C@H](C)N)cc1 |  |  | 16.4 | 0.5 (≈ 1.64 µM) | 1 (≈ 3.28 µM) | 1 (≈ 3.28 µM) | 
CC#CCOc1ccc(C(=O)N[C@H](C(=O)NO)[C@@H](N)C(F)(F)F)cc1 |  |  | 39 | 0.25 (≈ 0.696 µM) | 16 (≈ 44.5 µM) | 1 (≈ 2.78 µM) | 
C[C@@H](O)[C@H]1C(=O)N2C(C(=O)O)=C(S[C@@H]3CN[C@H](C(=O)N(C)C)C3)[C@H](C)[C@H]12 [MEROPENEM] | 2 (≈ 5.22 µM) | 32 (≈ 83.4 µM) |  |  |  |  | 
C[C@@H](O)[C@H]1C(=O)N2C(C(=O)O)=C(SCCNC=N)C[C@H]12 [IMIPENEM ANHYDROUS] | 2 (≈ 6.68 µM) | 16 (≈ 53.4 µM) |  |  |  |  | 
CCc1ccc(-c2ccc(C(=O)N[C@H](C(=O)NO)[C@@H](C)NCC(=O)N3CCNC(=O)C3)cc2)cc1 |  |  |  | 0.125 (≈ 0.26 µM) | 16 (≈ 33.2 µM) | 1 (≈ 2.08 µM) | 
CCc1ccc(-c2ccc(C(=O)N[C@H](C(=O)NO)[C@@H](C)N)cc2)cc1 |  |  | 1.46 | 0.06 (≈ 0.176 µM) | 2 (≈ 5.86 µM) | 0.25 (≈ 0.732 µM) | CC50 at 72 h [6]: 7370 nM; solubility ([7]; read-out: solubility): 4 µg/mL; CC50 at 72 h [11]: 12800 nM
O=C(O)c1cn(C2CC2)c2cc(N3CCNCC3)c(F)cc2c1=O [CIPROFLOXACIN] |  |  |  |  |  |  | MIC [12]: 0.5 µg/mL (≈ 1.51 µM); MIC [13]: 0.5 µg/mL (≈ 1.51 µM); MIC [14]: ≤ 0.03 µg/mL; MIC [15]: 2 µg/mL (≈ 6.04 µM); MIC [16]: ≤ 0.03 µg/mL; MIC [17]: > 16 µg/mL; MIC [18]: 0.5 µg/mL (≈ 1.51 µM)
NC[C@H]1O[C@H](O[C@H]2[C@H](O)[C@@H](O[C@H]3O[C@H](CO)[C@@H](O)[C@H](N)[C@H]3O)[C@H](N)C[C@@H]2N)[C@H](N)C[C@@H]1O [TOBRAMYCIN] | 2 (≈ 4.28 µM) | > 128 |  |  |  |  | 
CCc1ccc(-c2ccc(C(=O)N[C@H](C(=O)NO)[C@@H](C)NCC(=O)O)cc2)cc1 |  |  | 1 | 1 (≈ 2.5 µM) | 128 (≈ 320 µM) | 32 (≈ 80.1 µM) | 
CC#CCOc1ccc(C(=O)N[C@@H](C(=O)NO)C(C)(C)N)cc1 |  |  |  | 2 (≈ 6.26 µM) | 16 (≈ 50.1 µM) | 4 (≈ 12.5 µM) | 
CC1(C)S[C@@H]2[C@H](NC(=O)[C@H](C(=O)O)c3ccsc3)C(=O)N2[C@H]1C(=O)O [TICARCILLIN] | 128 (≈ 333 µM) | > 128 |  |  |  |  | 
